Legend:
Mus musculus [1] = assay: In vivo induction of hypothermia in mice following 150 mg/Kg i.p.; type: functional
Mus musculus [2] = assay: Inhibition of t-BHP (tert-butyl-hydro-peroxide) induced toxicity in mice following 150 mg/Kg i.p.; type: functional
Outline: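 Male NMRI mice (30–35 g) pretreated ip with 150 mg/kg in 0.2 mL saline/Tween, 30 min before icv injection of 70% t-BHP (22 mg/kg/μl). Lethality checked at 1, 2, 5, 24 h; value is percentage survival at 2 h versus t-BHP-only group; n = 10 per group.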

Compound | Hypothermic effect (Mus musculus [1]) | Neuroprotection (Mus musculus [2])
CC(C)(C)/[N+]([O-])=C/c1ccccc1 | 0.9 °C | 57%
Cn1c(/C=[N+](\[O-])C(C)(C)C)cnc1-c1ccccc1 | 0.69 °C | 0%
CC(C)(C)/[N+]([O-])=C/c1c[nH]c(-c2ccoc2)n1 | 0.78 °C | 30%
CC(C)(C)/[N+]([O-])=C/c1nc(-c2ccccc2)c[nH]1 | 1.42 degrees C | 0%
CC(C)(C)/[N+]([O-])=C/c1c[nH]c(-c2ccsc2)n1 | 0.48 °C | 40%
CC(C)(C)/[N+]([O-])=C/c1c[nH]c(-c2c[nH]cn2)n1 | 0.13 °C | 0%
CC(C)(C)/[N+]([O-])=C/c1c[nH]c(-c2ccco2)n1 | 0.72 °C | 15%
Cn1cc(/C=[N+](\[O-])C(C)(C)C)nc1-c1ccccc1 | 0.3 °C | 50%
CC(C)(C)/[N+]([O-])=C/c1c[nH]c(-c2ccc(F)cc2)n1 | 2.01 °C | 67%
CC(C)(C)/[N+]([O-])=C/c1c[nH]c(-c2cccc3ccccc23)n1 | 0.52 °C | 75%
CC(C)(C)/[N+]([O-])=C/c1c[nH]c(-c2ccc3ccccc3c2)n1 | 1.62 °C | 94%
CC(C)(C)/[N+]([O-])=C/c1c[nH]c(-c2ccc(C(F)(F)F)cc2)n1 | 2.16 °C | 80%
CC(C)(C)/[N+]([O-])=C/c1c[nH]c(-c2ccccc2)n1 | 0.33 °C | 78%
CC(C)(C)/[N+]([O-])=C/c1c[nH]c(-c2cccc(Cl)c2)n1 | 1.66 °C | 89%
Cc1ccc(-c2nc(/C=[N+](\[O-])C(C)(C)C)c[nH]2)cc1 | 1.24 °C | 66%
CC(C)(C)/[N+]([O-])=C/c1c[nH]c(-c2ccc(Cl)cc2)n1 | 1.32 °C | 89%
CC(C)(C)/[N+]([O-])=C/c1c[nH]c(-c2ccc([N+](=O)[O-])cc2)n1 | 1.89 °C | 93%
CC(C)(C)/[N+]([O-])=C/c1c[nH]c(-c2cccnc2)n1 | 0.75 °C | 0%
CC(C)(C)/[N+]([O-])=C/c1c[nH]c(-c2nccs2)n1 | 0.38 °C | 0%
CC(C)(C)/[N+]([O-])=C/c1c[nH]c(-c2ccccn2)n1 | 0.36 °C | 0%
CC(C)(C)/[N+]([O-])=C/c1c[nH]c(-c2ccccc2Cl)n1 | 1.91 °C | 71%
COc1ccc(-c2nc(/C=[N+](\[O-])C(C)(C)C)c[nH]2)cc1 | 0.53 degrees C | 53%
CC(C)(C)/[N+]([O-])=C/c1c[nH]c(-c2ccncc2)n1 | 0.49 °C | 24%
